The test system of assay [1] is Pseudomonas aeruginosa. In words: Antimicrobial activity against Pseudomonas aeruginosa PaM02 at > 128 ug/ml by microtitre plate reader analysis. It is filed as functional, organism-based. An outline of the steps: (§1)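 Clinical mucoid strain grown overnight in LB broth at 37 °C and diluted with saline to OD600 around 1, then 100-fold. Compound in LB was added to an equal volume of cells, giving a final 5.0 × 10^5 CFU/ml and 128 µg/ml compound. Negative control was LB plus the matching DMSO level, with sterility and no-compound wells. Growth was read as turbidity at 600 nm; tobramycin served as positive control.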

Assay [2] concerns Pseudomonas aeruginosa. In words: Inhibition of biofilm formation of Pseudomonas aeruginosa PaM02 at 128 ug/ml after 24 hrs by crystal violet staining-based ELISA reader analysis. The format is functional. As to conditions: PaM02, 24 h. A digest of the protocol:
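Prevention assay: compound at 128 µg/ml final in LB was incubated in polystyrene wells overnight at 4 °C, aspirated, and wells washed with PBS. Wells were seeded with 100 µL of 1.0 × 10^7 CFU/ml inoculum and incubated 24 h at 37 °C. Biofilm was stained with 1% crystal violet, destained with 95% ethanol and read at 570 nm. Inhibition = [(Ac−At)/Ac] × 100 versus LB-preincubated controls.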

Assay [3] deals with Pseudomonas aeruginosa. In words: Bactericidal activity against Pseudomonas aeruginosa PaM02 at 128 ug/ml after 4 hrs by time kill analysis (reference value: 2.322 log10 CFU/ml). It is filed as functional.
The test system of assay [4] is Pseudomonas aeruginosa. In words: Bactericidal activity against Pseudomonas aeruginosa PaM02 at 128 ug/ml after 8 hrs by time kill analysis (reference value: 2.322 log10 CFU/ml). The format is functional.
In assay [5] the test system is Pseudomonas aeruginosa. Kind of assay: Bactericidal activity against Pseudomonas aeruginosa PaM02 at 128 ug/ml after 24 hrs by time kill analysis (reference value: 2.322 log10 CFU/ml). The format is functional.
The test system of assay [6] is Pseudomonas aeruginosa. In words: Antimicrobial activity against Pseudomonas aeruginosa PaM02 assessed as growth inhibition at 0.245 umol/ml by microtitre plate reader analysis. It is filed as functional. A digest of the protocol: as §1
Assay [7] has as its system Pseudomonas aeruginosa. In words: Bactericidal activity against Pseudomonas aeruginosa PaM02 at 128 ug/ml after 16 hrs by time kill analysis (reference value: 2.322 log10 CFU/ml). It is filed as functional.
The subject of assay [8] is Pseudomonas aeruginosa. In words: Antimicrobial activity against Pseudomonas aeruginosa PaM02 biofilm at 128 ug/ml after 24 hrs by crystal violet staining-based ELISA reader analysis. It is filed as functional. The note with it: PaM02, 24 h. A digest of the protocol: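 Preformed biofilm was grown from 100 µL of 1.0 × 10^7 CFU/ml inoculum for 24 h at 37 °C in polystyrene wells. Planktonic cells were removed and wells rinsed with PBS. Compound at 128 µg/ml final in LB was added for a further 24 h at 37 °C. Biofilm was stained with 1% crystal violet, destained with 95% ethanol and read at 570 nm. Reduction = [(Ac−At)/Ac] × 100 versus LB/DMSO controls.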

For assay [9], the system named is Pseudomonas aeruginosa. In words: Antimicrobial activity against Pseudomonas aeruginosa PaM02 assessed as growth inhibition at 0.323 umol/ml by microtitre plate reader analysis. The format is functional. An outline of the steps:
as §1

The subject of assay [10] is Pseudomonas aeruginosa. In words: Antimicrobial activity against Pseudomonas aeruginosa PaM02 assessed as growth inhibition at 0.315 umol/ml by microtitre plate reader analysis. It is filed as functional. An outline of the steps:
as §1

In assay [11] the test system is Pseudomonas aeruginosa. In words: Antimicrobial activity against Pseudomonas aeruginosa PaM02 assessed as growth inhibition at 0.008 umol/ml by microtitre plate reader analysis. The format is functional. An outline of the steps:
as §1

SMILES strings stand for the structures. Active and inactive are the calls of the source. The calls are words filed in the database; no cut-off is given here.

Regarding `COc1cc(/C=C/c2ccc(O[C@@H]3O[C@H](COC(=O)CC(C)(O)CC(=O)O)[C@@H](O)[C@H](O)[C@H]3O)cc2)oc(=O)c1` (some centres undefined), the result in the assay on Pseudomonas aeruginosa [1] was inactive.
What is called inhibition is the relative decrease from the control value, in per cent. The low end stands for a weak effect, the high end for a strong effect. On to `O=C(/C=C/c1ccc(O)c(O)c1)O[C@@H]1C[C@](O)(C(=O)O)C[C@@H](O)[C@H]1O` [CHLOROGENIC ACID], for which, in the assay with Pseudomonas aeruginosa [2], at 128 µg/mL the inhibition was 45%. The result in the assay with Pseudomonas aeruginosa [1] was inactive.
Regarding `COc1cc([C@H]2Oc3c(OC)cc(CCCO)cc3[C@@H]2CO)ccc1O[C@@H]1O[C@H](CO)[C@@H](O)[C@H](O)[C@H]1O`, the Activity in the assay on Pseudomonas aeruginosa [3] is reported as 2.043 log10CFU/ml; in the assay with Pseudomonas aeruginosa [4], 1.858 log10CFU/ml; in the assay on Pseudomonas aeruginosa [5], 1.765 log10CFU/ml; with Pseudomonas aeruginosa [7], 1.811 log10CFU/ml. The “growth inhibition (GI)” value with Pseudomonas aeruginosa [6] is reported as 21%.
As for `COc1cc2c(c(O[C@@H]3O[C@H](CO)[C@@H](O)[C@H](O)[C@H]3O)c1)C(=O)OC2`, in the assay on Pseudomonas aeruginosa [1], the outcome was inactive.
Consider `C=C(CO)[C@@H]1Oc2ccc(C(C)=O)cc2[C@@H]1O[C@@H]1O[C@H](CO)[C@@H](O)[C@H](O)[C@H]1O`, for which 128 µg/mL produced 9% inhibition in the assay on Pseudomonas aeruginosa [8]. Further, the result with Pseudomonas aeruginosa [1] was inactive.
On to `O=C(/C=C/c1ccc(O)c(O)c1)O[C@@H]1C[C@](O)(C(=O)O)C[C@@H](OC(=O)/C=C/c2ccc(O)c(O)c2)[C@H]1O`, for which the outcome with Pseudomonas aeruginosa [1] was inactive.
For the compound `COc1cc(/C=C/c2ccc(O[C@@H]3O[C@H](COC(=O)CC(=O)O)[C@@H](O)[C@H](O)[C@H]3O)cc2)oc(=O)c1`, the result in the assay with Pseudomonas aeruginosa [1] was inactive.
For the compound `C=C(CO[C@@H]1O[C@H](CO)[C@@H](O)[C@H](O)[C@H]1O)[C@@H]1Oc2ccc(C(C)=O)cc2[C@@H]1O`, the Activity worked out at 2.136 log10CFU/ml in the assay with Pseudomonas aeruginosa [3], 1.974 log10CFU/ml with Pseudomonas aeruginosa [4], 1.881 log10CFU/ml in the assay on Pseudomonas aeruginosa [5] and 1.927 log10CFU/ml in the assay with Pseudomonas aeruginosa [7]. The inhibition at 128 µg/mL with Pseudomonas aeruginosa [8] was determined as 16%. The “growth inhibition (GI)” value with Pseudomonas aeruginosa [9] worked out at 17%.
With `COc1cc(/C=C/c2ccc(O[C@@H]3O[C@H](CO)[C@@H](O)[C@H](O)[C@H]3O)cc2)oc(=O)c1`, the Activity worked out at 1.157 log10CFU/ml in the assay on Pseudomonas aeruginosa [3], 1.103 log10CFU/ml in the assay on Pseudomonas aeruginosa [4], 1.045 log10CFU/ml in the assay with Pseudomonas aeruginosa [5] and 1.055 log10CFU/ml with Pseudomonas aeruginosa [7]. Also, the “growth inhibition (GI)” value in the assay with Pseudomonas aeruginosa [10] is listed as 53%.
On to `COc1cc2c(c(O[C@@H]3O[C@H](COC(=O)CC(=O)O)[C@@H](O)[C@H](O)[C@H]3O)c1)C(=O)OC2`, for which at 128 µg/mL the inhibition with Pseudomonas aeruginosa [8] was 27%. In the assay with Pseudomonas aeruginosa [1], the result was inactive.
In the case of `NC[C@H]1O[C@H](O[C@H]2[C@H](O)[C@@H](O[C@H]3O[C@H](CO)[C@@H](O)[C@H](N)[C@H]3O)[C@H](N)C[C@@H]2N)[C@H](N)C[C@@H]1O` [TOBRAMYCIN], the “growth inhibition (GI)” value with Pseudomonas aeruginosa [11] was found to be 100%.
For `COc1cc(=O)oc([C@H]2[C@H](c3ccc(O[C@@H]4O[C@H](CO)[C@@H](O)[C@H](O)[C@H]4O)cc3)[C@H](c3cc(OC)cc(=O)o3)[C@H]2c2ccc(O[C@@H]3O[C@H](CO)[C@@H](O)[C@H](O)[C@H]3O)cc2)c1`, in the assay with Pseudomonas aeruginosa [1], the outcome was inactive.
On to `O=C1OCc2cc(O)cc(O[C@@H]3O[C@H](CO)[C@@H](O)[C@H](O)[C@H]3O)c21`, for which the result in the assay on Pseudomonas aeruginosa [1] was inactive.

The values are drawn from ChEMBL document CHEMBL2439968, “Spectroscopic identification and anti-biofilm properties of polar metabolites from the medicinal plant Helichrysum italicum against Pseudomonas aeruginosa” (2013).
